Most compounds without a hit are left out; they make up all but 1.9% or so of the library.
Neddylation inh – inhibitors of human cullin neddylation; P61081+Q13564; TR-FRET cullin neddylation, biochemical; inhibition, % at 25 µM; 360,000 tested, 0.58% active; AID 651699; in the data active = inhibition above about 36%
Target sequence (P61081 whole entry, looked up): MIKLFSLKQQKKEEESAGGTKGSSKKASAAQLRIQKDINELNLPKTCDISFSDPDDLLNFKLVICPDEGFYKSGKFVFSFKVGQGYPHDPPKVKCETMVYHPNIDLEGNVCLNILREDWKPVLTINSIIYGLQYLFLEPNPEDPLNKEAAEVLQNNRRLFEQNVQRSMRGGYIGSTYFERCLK
Target sequence (Q13564 whole entry, looked up): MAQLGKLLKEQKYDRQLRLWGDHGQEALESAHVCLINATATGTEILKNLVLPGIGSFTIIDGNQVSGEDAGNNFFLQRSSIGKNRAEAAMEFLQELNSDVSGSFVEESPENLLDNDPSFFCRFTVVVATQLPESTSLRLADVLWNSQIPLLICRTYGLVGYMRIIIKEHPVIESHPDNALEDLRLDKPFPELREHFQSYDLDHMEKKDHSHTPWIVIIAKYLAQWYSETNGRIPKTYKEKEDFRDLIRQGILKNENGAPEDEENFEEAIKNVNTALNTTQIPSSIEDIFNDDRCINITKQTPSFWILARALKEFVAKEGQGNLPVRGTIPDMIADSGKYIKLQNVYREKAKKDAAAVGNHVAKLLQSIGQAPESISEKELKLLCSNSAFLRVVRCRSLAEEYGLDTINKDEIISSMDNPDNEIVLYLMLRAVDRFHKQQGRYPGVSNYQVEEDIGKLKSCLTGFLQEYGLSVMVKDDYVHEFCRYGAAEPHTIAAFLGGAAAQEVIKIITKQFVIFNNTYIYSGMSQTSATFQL
GAA850 FXN act – activators of GAA850 frataxin (FXN) promoter; 360,000 tested, 0.56% active; activation, % at 6 µM; HEK293 lucGAA850 FXN promoter luciferase reporter, 24 h; percent of 10 µM SAHA response;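 active = activation above the average of all compounds screened plus 3 SD, cutoff fixed separately per campaign, cut at about 7.5% in these data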;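 also: 0% = DMSO wells and 100% = 10 µM SAHA wells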
proCasp7 act – counter-screen: procaspase-7 (human) activation; P55210; recombinant procaspase-7, Ac-DEVD-pNA absorbance 405 nm; D23A/D198A/D206A triple mutant, cannot self-cleave; scale: DMSO 0, 5 µM enzyme 100; activation, % at 8.5 µM; 330,000 tested, 0.093% active; AID 463210;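 active = percent activation above the screen-wide mean plus 3 SD, cut at about 25% in these data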
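Detection: p-Nitroaniline absorbance at 405 nm, read at 0 and 120 min; system: Uncleavable procaspase-7 mutant enzyme; evaluation: % activation from two-timepoint absorbance difference, scaled to controls; times: 1 h enzyme–compound preincubation and 2 h substrate reaction, both 25 °C; buffer or medium: Zinc-free HEPES pH 7.4 with 300 mM NaCl, 0.01% Triton X-100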
proCasp3 act – procaspase-3 (human) activation | P42574 | activation, % at 8.5 µM | recombinant procaspase-3 D3A, Ac-DEVD-pNA absorbance 405 nm | 330,000 tested, 0.11% active;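 active = activation above the mean of all tested compounds plus 3 SD, cut at about 21% in these data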;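 also: 0% = DMSO alone and 100% = DMSO wells spiked with extra 5 µM PC-3 D3A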
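Compound: 8.5 µM single point, 0.8% DMSO / Material: Autoprocessing-dead procaspase-3 D3A mutant enzyme / Timing: 1 h preincubation plus 2 h reaction at 25 °C / Medium: Zinc-free HEPES/NaCl buffer with 0.01% Triton X-100 at pH 7.4 / Technique: 405 nm absorbance of p-nitroaniline, reads at 0 and 120 min / Repeats: one well per compound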
HIF act – HIF pathway transcriptional activation; U2OS HRE-luciferase reporter, luminescence; normalized: DMSO 0%, desferrioxamine 100%; activation, % at 7.5 µM (by protocol); 300,000 tested, 0.32% active; AID 1910;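 active = mean activation of at least 10% of the iron chelator positive control signal, with at least half of replicates also reaching 10%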
Calb FLC – affects C. albicans growth with fluconazole; growth inhibition, % (test concentration not listed); C. albicans CaCi-2 + fluconazole, Alamar Blue growth, 48 h; AID 1979; 300,000 tested, 0.57% active;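 active = growth inhibition above about 58% in most replicates, limit read from the data, passing the limit was not always enough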;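 also: all wells also contain fluconazole at 8 µg/ml as a sub-toxic cotreatment; 0% = median of DMSO wells and 100% = median of geldanamycin control wells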
GAA30 FXN cntr – counter-screen for GAA850 frataxin promoter activators: GAA30 promoter activation | shares compounds with GAA850 FXN act | HEK293 lucGAA30 FXN promoter luciferase, 24 h; DMSO = 0%, 5 µM ipriflavone = 100% | activation, % at 6 µM | 1,900 tested, 66% active;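 active = mean activation above the mean of solvent-only control wells plus 3 SD, cut at about 22% in these data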;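 also: counterscreen of GAA850 promoter hits where activity marks nonselective or luminescence artifacts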
GAA850 confirm – GAA850 FXN promoter activation confirmation; HEK293 lucGAA850 FXN promoter luciferase reporter, 24 h; 100% = activation by SAHA; AID 588351; 1,900 tested, 86% active; activation, % at 6 µM; shares compounds with GAA850 FXN act;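 active = mean activation above a set limit taken from the primary screen, cut at about 8% in these data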;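 also: 0% = DMSO wells and 100% = 10 µM SAHA wells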
* hit, by the source's call.

How did CCOC(=O)[C@]12CCCC=C1N(CCC1=CCCCC1)C(=O)[C@H](CC(=O)NCc1cccc(C(F)(F)F)c1)C2 do in these assays?
Neddylation inh: -3

How did COc1ccc(N2C(=O)c3ccccc3NC2(C)C)cc1 do in these assays?
GAA850 FXN act: 5; proCasp7 act: 1; proCasp3 act: 7; HIF act: 2; Calb FLC: -7

Results for Cc1ccc(S(=O)(=O)N2CCN(S(=O)(=O)c3ccc(C)cc3)C2c2ccccc2)cc1 ?
Neddylation inh: -4; GAA850 FXN act: 8.3*; proCasp7 act: -3; proCasp3 act: -9; HIF act: 0; Calb FLC: -11; GAA30 FXN cntr: 5; GAA850 confirm: 7

How did COc1cccc(-c2cnc3c(NC(C)=O)cc(-c4ccc(C(=O)N5CCOCC5)cc4)cn23)c1 do in these assays?
Neddylation inh: -1; GAA850 FXN act: 1

How did Cc1ccc(C(=O)Nc2cnc3ccccn3c2=O)cc1 do in these assays?
Neddylation inh: -13; GAA850 FXN act: 8.3*; proCasp7 act: 1; proCasp3 act: 2; HIF act: 1; Calb FLC: 6; GAA30 FXN cntr: 100*; GAA850 confirm: 31*

How did CCOC(=O)c1cnc2c(ccc3ccccc32)c1NCCN(C)C do in these assays?
Neddylation inh: 34; GAA850 FXN act: 8.4*; proCasp7 act: 1; proCasp3 act: 9; HIF act: 0; Calb FLC: -4; GAA30 FXN cntr: 23*; GAA850 confirm: 17*

What do the screens show for `Cc1cccc(Cc2cnc(N3C(=N)SC(c4ccccc4)C3=O)s2)c1` (stereo not drawn)?
Neddylation inh: 7; GAA850 FXN act: 2; proCasp7 act: -2; proCasp3 act: -3; HIF act: 0; Calb FLC: -2

Results for CCOC(=O)[C@H]1[C@H]2COc3ccccc3[C@@H]2N2C(=O)c3c(C)cc(C)cc3NC(=O)[C@@]12C ?
Neddylation inh: -31; GAA850 FXN act: 11*; proCasp7 act: -9; proCasp3 act: -4; GAA30 FXN cntr: 28*; GAA850 confirm: 11*

How did CC1(C(=O)NS(=O)(=O)c2ccc(Cl)s2)CCN1C(=O)CCc1ccccc1 (stereo not drawn) do in these assays?
Neddylation inh: -2; GAA850 FXN act: -2

Results for CC1(C(=O)NS(=O)(=O)c2ccccc2Cl)CCN1C(=O)Cc1cccc2ccccc12 (stereo not drawn) ?
Neddylation inh: -4; GAA850 FXN act: -2

Results for CN(c1ccccc1)c1ccc(/C=N/N2CCOCC2)cc1 ?
Neddylation inh: 14; GAA850 FXN act: 7.9*; proCasp7 act: -4; proCasp3 act: -6; HIF act: 1; Calb FLC: 0; GAA30 FXN cntr: 114*; GAA850 confirm: 36*

How did Cc1cc(NC2CCCC2)n2nc(C)c(-c3ccccc3)c2n1 do in these assays?
GAA850 FXN act: 5; proCasp7 act: -13; proCasp3 act: -3; HIF act: -1; Calb FLC: 2

Results for Cc1ccc(-c2nnc(SCC(=O)N/N=C/c3ccccc3C(=O)O)n2-c2ccc(C)cc2)cc1 ?
Neddylation inh: -5; GAA850 FXN act: 1; proCasp7 act: 1; proCasp3 act: -4; HIF act: -1; Calb FLC: 1
